Assay results pooled from the literature.
Each line is one published result; the experiments were not run side by side.
Target: Mitogen-activated protein kinase 7 (MAPK7, Homo sapiens, UniProt Q13164)

Compound	observed	mode	technique	tested at	quantity	value
Cc1cc(O)c(-c2ccc([C@@H](C)CN(C)C)cc2)c2c1[nH]c(=O)c1sccc12	enzyme activity	inhibitor	–	0.1 µM	inhibition	-0.313%
C[C@]1(O)CCCN(c2nc(Nc3ccc(S(=O)(=O)N[C@H]4CC[C@H](CN5CCN(c6ccc(C7CCC(=O)NC7=O)cc6F)CC5)CC4)cc3F)ncc2C(F)(F)F)C1 (some centres unmarked)	binding	–	competition with immobilised ligand	1 µM	remaining binding	37%
CCCCC(=O)Nc1ccc(-c2ccc3ncn(CCC)c(=O)c3c2)cn1	binding	–	competition with immobilised ligand	0.5 µM	remaining binding	82%
COc1ccc2[nH]c3c4[nH]c5ccc(OC)cc5c4c4c(c3c2c1)C(=O)NC4=O	binding	–	–	1 µM	remaining binding	69%
CO[C@@H]1[C@H](N(C)C(=O)c2ccccc2)C[C@H]2O[C@]1(C)n1c3ccccc3c3c4c(c5c6ccccc6n2c5c31)C(=O)NC4	enzyme activity	inhibitor	–	1 µM	inhibition	0%
C[C@H]1CC[C@H](n2c3cnccc3c3cnc(Nc4ccc5c(n4)CCN(C(=O)CO)C5)nc32)CC1	cell-free assay	–	–	1 µM	remaining signal	92%
CC#CC(=O)N1CCC[C@H]1c1nc(-c2ccc(C(=O)Nc3ccccn3)cc2)c2c(N)nccn12	enzyme activity	inhibitor	–	1 µM	inhibition	0%
C[C@]1(O)CCCN(c2nc(Nc3ccc(S(=O)(=O)N[C@H]4CC[C@H](CN5CCN(c6ccc(C7CCC(=O)NC7=O)cc6F)CC5)CC4)cc3Cl)ncc2C(F)(F)F)C1 (some centres unmarked)	binding	–	competition with immobilised ligand	1 µM	remaining binding	18%
